Data on six molecules can be found in ChEMBL document CHEMBL1629529, “Design, synthesis, and evaluation of diarylpyridines and diarylanilines as potent non-nucleoside HIV-1 reverse transcriptase inhibitors” (J Med Chem, 2010).

One data set concerns MT2. Put plainly: Cytotoxicity in human MT2 cells after 4 day by XTT assay. Format: cell-based. The following applies: mt2, 96 h. The method, boiled down: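 MT-2 cells (5 · 10^5/mL) were mixed with an equal volume of graded compound concentrations and incubated 4 days at 37 °C. XTT solution (1 mg/mL) containing 0.02 μM phenazine methosulphate was then added. After 4 h, absorbance at 450 nm was read.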
In the case of `CC(=O)/C=C/c1cc(C)c(Oc2cc(Nc3ccc(C#N)cc3)c(N)cc2[N+](=O)[O-])c(C)c1`, it took 22600 nM to reach half-maximal cytotoxicity (CC50).
Still for that read-out and setting: the same measure for `Cc1cc(Br)cc(C)c1Oc1ccc(N)c(Nc2ccc(C#N)cc2)n1`: 9610 nM.
On to `Cc1cc(Br)cc(C)c1Oc1ccc([N+](=O)[O-])c(Nc2ccc(C#N)cc2)n1`, for which the CC50 (in general, the concentration that lowers cell viability or growth by half) came out at 65100 nM.
On the same count and under the same terms, the value for `C=CCc1cc(C)c(Oc2ccc(N)c(Nc3ccc(C#N)cc3)n2)c(C)c1` was 14000 nM.
The same measure, in the same setting: the same measure for `Cc1cc(C#CC2CC2)cc(C)c1Oc1ccc(N)c(Nc2ccc(C#N)cc2)n1`: 5710 nM.
On the same count and under the same terms, the value for `Cc1cc(C(O)C[N+](=O)[O-])cc(C)c1Oc1ccc([N+](=O)[O-])c(Nc2ccc(C#N)cc2)n1` (stereo not given) was 27100 nM.

System in another data set: not listed separately
The data set is described as follows: Cytotoxicity in human TZM-bl cells after 4 day by XTT assay. The following applies: 96 h. The class given is cell-based. On the technique in general: Tetrazolium assays rely on reduction of a dye to a coloured formazan, in cell work by metabolically active cells.
Take `CC(=O)/C=C/c1cc(C)c(Oc2cc(Nc3ccc(C#N)cc3)c(N)cc2[N+](=O)[O-])c(C)c1`: the CC50 was 5880 nM. This lies in the single-digit micromolar range.
Turning to `Cc1cc(Br)cc(C)c1Oc1ccc(N)c(Nc2ccc(C#N)cc2)n1`, it took 15500 nM to reach half-maximal cytotoxicity (CC50). Against the preceding molecule, the CC50 is about 2.6-fold higher.
The same measure, in the same setting: the same measure for `Cc1cc(Br)cc(C)c1Oc1ccc([N+](=O)[O-])c(Nc2ccc(C#N)cc2)n1`: above 45700 nM.
As to `C=CCc1cc(C)c(Oc2ccc(N)c(Nc3ccc(C#N)cc3)n2)c(C)c1`, the CC50 was 8460 nM.
Same read-out and setting: the same measure for `Cc1cc(C#CC2CC2)cc(C)c1Oc1ccc(N)c(Nc2ccc(C#N)cc2)n1`: 7450 nM.
On the same count and under the same terms, the value for `Cc1cc(C(O)C[N+](=O)[O-])cc(C)c1Oc1ccc([N+](=O)[O-])c(Nc2ccc(C#N)cc2)n1` (stereo not given) was above 44500 nM.

Another data set deals with Human immunodeficiency virus 1. The data set is described as follows: Antiviral activity against multidrug resistant HIV1 A17 containing reverse transcripatseK103N and Y181C mutation infected in human MT2 cells assessed as reduction in p24 antigen level after 4 days by ELISA. The class given is functional, organism-based. The following applies: Human immunodeficiency virus 1, A17, MT2, 96 h. A digest of the protocol:
(§1)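 MT-2 cells (10^4/well) were infected with 100 TCID50 virus in RPMI 1640 with 10% FBS, with or without graded compound concentrations, overnight. Supernatant was then replaced with compound-free medium. On day 4 post-infection, supernatant was mixed 1:1 with 5% Triton X-100 and p24 antigen was quantified by ELISA. Percent inhibition was converted to EC50 with CalcuSyn. Tested at least in triplicate.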
In general terms: An ELISA detects its analyte on a solid surface through an enzyme-linked reagent.
In the case of `Cc1cc(Br)cc(C)c1Oc1ccc(N)c(Nc2ccc(C#N)cc2)n1`, the EC50 (commonly the concentration giving half of the maximal effect) came out at 3490 nM.
As to `Cc1cc(Br)cc(C)c1Oc1ccc([N+](=O)[O-])c(Nc2ccc(C#N)cc2)n1`, the EC50 was above 10000 nM.
Take `C=CCc1cc(C)c(Oc2ccc(N)c(Nc3ccc(C#N)cc3)n2)c(C)c1`: the EC50 was above 10000 nM.
With `Cc1cc(C#CC2CC2)cc(C)c1Oc1ccc(N)c(Nc2ccc(C#N)cc2)n1`, the EC50 is above 10000 nM.

For another data set, the system named is Human immunodeficiency virus 1. Put plainly: Antiviral activity against multidrug resistant HIV1 RTMDR containing reverse transcriptase L74V, M41L, V106A and T215Y mutant infected in human TZM-bl cells after 4 days by luciferase reporter gene assay. The class given is functional, organism-based. The following applies: Human immunodeficiency virus 1, RTMDR, 96 h.
`C=CCc1cc(C)c(Oc2ccc(N)c(Nc3ccc(C#N)cc3)n2)c(C)c1`: the EC50 was 15.4 nM.
Still for that read-out and setting: the same measure for `Cc1cc(C#CC2CC2)cc(C)c1Oc1ccc(N)c(Nc2ccc(C#N)cc2)n1`: 121 nM.

The subject of a further data set is Human immunodeficiency virus 1. Put plainly: Resistance index, ratio of EC50 for multidrug resistant HIV1 RTMDR to EC50 for wild type HIV1 NL4-3.
Conditions: not given
The class given is functional.
Take `Cc1cc(Br)cc(C)c1Oc1ccc(N)c(Nc2ccc(C#N)cc2)n1`: the “Ratio EC50” value is 0.93.
The same measure, in the same setting: the value for `Cc1cc(Br)cc(C)c1Oc1ccc([N+](=O)[O-])c(Nc2ccc(C#N)cc2)n1` was 1.55; that for `C=CCc1cc(C)c(Oc2ccc(N)c(Nc3ccc(C#N)cc3)n2)c(C)c1` was 2.23; that for `Cc1cc(C#CC2CC2)cc(C)c1Oc1ccc(N)c(Nc2ccc(C#N)cc2)n1` was 1.34.

In a further data set the test system is Human immunodeficiency virus 1. Put plainly: Antiviral activity against multidrug resistant HIV1 RTMDR containing reverse transcriptase L74V, M41L, V106A and T215Y mutant infected in human TZM-bl cells after 2 days by luciferase reporter gene assay. Particulars: Human immunodeficiency virus 1, RTMDR, 48 h. (A reporter such as luciferase makes a cellular process visible.)
As for `Cc1cc(Br)cc(C)c1Oc1ccc(N)c(Nc2ccc(C#N)cc2)n1`, the EC50 amounted to 6.8 nM.
`Cc1cc(Br)cc(C)c1Oc1ccc([N+](=O)[O-])c(Nc2ccc(C#N)cc2)n1` yielded an EC50 of 77.6 nM.

System in another data set: not listed separately
Put plainly: Selectivity index, ratio of CC50 for human TZM-bl cells to EC50 for HIV1 NL4-3. Particulars: tzm-bl. The class given is toxicity, cell-based.
In the case of `Cc1cc(Br)cc(C)c1Oc1ccc(N)c(Nc2ccc(C#N)cc2)n1`, the “Ratio CC50/EC50” value is 2132.
The same measure, in the same setting: the value for `Cc1cc(Br)cc(C)c1Oc1ccc([N+](=O)[O-])c(Nc2ccc(C#N)cc2)n1` was above 909.
The same measure, in the same setting: the same measure for `C=CCc1cc(C)c(Oc2ccc(N)c(Nc3ccc(C#N)cc3)n2)c(C)c1`: 1228; for `Cc1cc(C#CC2CC2)cc(C)c1Oc1ccc(N)c(Nc2ccc(C#N)cc2)n1`: 82.
Same read-out and setting: the same measure for `Cc1cc(C(O)C[N+](=O)[O-])cc(C)c1Oc1ccc([N+](=O)[O-])c(Nc2ccc(C#N)cc2)n1` (stereo not given): above 145.

The test system of a further data set is Human immunodeficiency virus 1. Put plainly: Antiviral activity against HIV1 3B infected in human MT2 cells assessed as reduction in p24 antigen level after 4 days by ELISA. The class given is functional, organism-based. Particulars: Human immunodeficiency virus 1, 3B, MT2, 96 h; read-out: EC50. A digest of the protocol: as §1
On to `CC(=O)/C=C/c1cc(C)c(Oc2cc(Nc3ccc(C#N)cc3)c(N)cc2[N+](=O)[O-])c(C)c1`, for which the EC50 was found to be 47 nM.
Turning to `Cc1cc(Br)cc(C)c1Oc1ccc(N)c(Nc2ccc(C#N)cc2)n1`, the EC50 came to 33 nM.
The same measure, in the same setting: the value for `Cc1cc(Br)cc(C)c1Oc1ccc([N+](=O)[O-])c(Nc2ccc(C#N)cc2)n1` was 45 nM; that for `C=CCc1cc(C)c(Oc2ccc(N)c(Nc3ccc(C#N)cc3)n2)c(C)c1` was 67 nM.
On the same count and under the same terms, the value for `Cc1cc(C#CC2CC2)cc(C)c1Oc1ccc(N)c(Nc2ccc(C#N)cc2)n1` was 410 nM.
As for `Cc1cc(C(O)C[N+](=O)[O-])cc(C)c1Oc1ccc([N+](=O)[O-])c(Nc2ccc(C#N)cc2)n1` (stereo not given), the EC50 worked out at 1710 nM.

A further data set deals with Human immunodeficiency virus 1. The data set is described as follows: Resistance index, ratio of EC50 for multidrug resistant HIV1 A17 to EC50 for wild type HIV1 3B. Format: functional.
Conditions: not given
On to `Cc1cc(Br)cc(C)c1Oc1ccc(N)c(Nc2ccc(C#N)cc2)n1`, for which the “Ratio EC50” value came out at 106.
The same measure, in the same setting: the same measure for `Cc1cc(Br)cc(C)c1Oc1ccc([N+](=O)[O-])c(Nc2ccc(C#N)cc2)n1`: above 222.
Still for that read-out and setting: the value for `C=CCc1cc(C)c(Oc2ccc(N)c(Nc3ccc(C#N)cc3)n2)c(C)c1` was above 149.
On the same count and under the same terms, the value for `Cc1cc(C#CC2CC2)cc(C)c1Oc1ccc(N)c(Nc2ccc(C#N)cc2)n1` was above 24.

Another data set has as its system Human immunodeficiency virus 1. Put plainly: Antiviral activity against HIV1 NL4-3 infected in human TZM-bl cells after 2 days by luciferase reporter gene assay. Particulars: Human immunodeficiency virus 1, NL4-3, TZM-bl, 48 h; read-out: EC50.
Consider `CC(=O)/C=C/c1cc(C)c(Oc2cc(Nc3ccc(C#N)cc3)c(N)cc2[N+](=O)[O-])c(C)c1`, for which the EC50 stood at 6.33 nM.
`Cc1cc(Br)cc(C)c1Oc1ccc(N)c(Nc2ccc(C#N)cc2)n1`: the EC50 was 7.29 nM.
Regarding `Cc1cc(Br)cc(C)c1Oc1ccc([N+](=O)[O-])c(Nc2ccc(C#N)cc2)n1`, the EC50 is 50.2 nM.
The same measure, in the same setting: the same measure for `C=CCc1cc(C)c(Oc2ccc(N)c(Nc3ccc(C#N)cc3)n2)c(C)c1`: 6.89 nM.
The same measure, in the same setting: the same measure for `Cc1cc(C#CC2CC2)cc(C)c1Oc1ccc(N)c(Nc2ccc(C#N)cc2)n1`: 91.2 nM.
On to `Cc1cc(C(O)C[N+](=O)[O-])cc(C)c1Oc1ccc([N+](=O)[O-])c(Nc2ccc(C#N)cc2)n1` (stereo not given), for which the EC50 amounted to 308 nM.

System in a further data set: not listed separately
Put plainly: Selectivity index, ratio of CC50 for human MT2 cells to EC50 for HIV1 3B. The class given is toxicity, cell-based. Particulars: mt2. A digest of the protocol: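 SI = CC50/EC50 (p24 ELISA). XTT (1 mg/mL) containing 0.02 μM PMS was added for 4 h, then absorbance was read at 450 nm. CC50 was calculated with CalcuSyn.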
Take `Cc1cc(Br)cc(C)c1Oc1ccc(N)c(Nc2ccc(C#N)cc2)n1`: the “Ratio CC50/EC50” value worked out at 291.
Same read-out and setting: the value for `Cc1cc(Br)cc(C)c1Oc1ccc([N+](=O)[O-])c(Nc2ccc(C#N)cc2)n1` was 1447; that for `C=CCc1cc(C)c(Oc2ccc(N)c(Nc3ccc(C#N)cc3)n2)c(C)c1` was 209.
On the same count and under the same terms, the same measure for `Cc1cc(C#CC2CC2)cc(C)c1Oc1ccc(N)c(Nc2ccc(C#N)cc2)n1`: 14; for `Cc1cc(C(O)C[N+](=O)[O-])cc(C)c1Oc1ccc([N+](=O)[O-])c(Nc2ccc(C#N)cc2)n1` (stereo not given): 16.
